Active and inactive are the calls of the source. The calls are words filed in the database; no cut-off is given here.
Legend:
[1] = (§1) Cytotoxicity against human PC3 cells assessed as growth inhibition at 50 uM; format: functional; conditions: PC-3, read-out: GI
Procedure, shortened: (§2)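 Growth inhibition calculated from absorbance as 100 − (sample absorbance / vehicle absorbance × 100).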

[2] = system: Syrian golden hamster; assay: Increase of diameter of pigmented spot of flank organs in gonadectomized golden hamster at 2 mg/kg, sc qd for 6 days co-administered with 1 mg/kg of testosterone (reference value: 2.03 +/- 0.63 millimeter); format: functional, Mesocricetus auratus
[3] = (§3) Cytotoxicity against human SKLU1 cells as growth inhibition at 50 uM; format: functional; conditions: SK-LU-1, read-out: GI; procedure, shortened: as §2
[4] = system: Syrian golden hamster; assay: Increase of prostate weight in gonadectomized golden hamster at 2 mg/kg, sc qd for 6 days co-administered with 1 mg/kg of testosterone (reference value: 50.4 +/- 9.9 mg); format: functional, Mesocricetus auratus, Prostate gland
[5] = system: Syrian golden hamster; assay: Increase of seminal vesicles weight in gonadectomized golden hamster at 2 mg/kg, sc qd for 6 days co-administered with 1 mg/kg of testosterone (reference value: 96.11 +/- 12.5 mg); format: functional, Mesocricetus auratus
[6] = target: T1, Androgen receptor (Rattus norvegicus, UniProt P15207); assay: Displacement of [3H}-MIB from rat prostate cytosol androgen receptor assessed as relative binding affinity
T1 sequence (P15207 whole entry): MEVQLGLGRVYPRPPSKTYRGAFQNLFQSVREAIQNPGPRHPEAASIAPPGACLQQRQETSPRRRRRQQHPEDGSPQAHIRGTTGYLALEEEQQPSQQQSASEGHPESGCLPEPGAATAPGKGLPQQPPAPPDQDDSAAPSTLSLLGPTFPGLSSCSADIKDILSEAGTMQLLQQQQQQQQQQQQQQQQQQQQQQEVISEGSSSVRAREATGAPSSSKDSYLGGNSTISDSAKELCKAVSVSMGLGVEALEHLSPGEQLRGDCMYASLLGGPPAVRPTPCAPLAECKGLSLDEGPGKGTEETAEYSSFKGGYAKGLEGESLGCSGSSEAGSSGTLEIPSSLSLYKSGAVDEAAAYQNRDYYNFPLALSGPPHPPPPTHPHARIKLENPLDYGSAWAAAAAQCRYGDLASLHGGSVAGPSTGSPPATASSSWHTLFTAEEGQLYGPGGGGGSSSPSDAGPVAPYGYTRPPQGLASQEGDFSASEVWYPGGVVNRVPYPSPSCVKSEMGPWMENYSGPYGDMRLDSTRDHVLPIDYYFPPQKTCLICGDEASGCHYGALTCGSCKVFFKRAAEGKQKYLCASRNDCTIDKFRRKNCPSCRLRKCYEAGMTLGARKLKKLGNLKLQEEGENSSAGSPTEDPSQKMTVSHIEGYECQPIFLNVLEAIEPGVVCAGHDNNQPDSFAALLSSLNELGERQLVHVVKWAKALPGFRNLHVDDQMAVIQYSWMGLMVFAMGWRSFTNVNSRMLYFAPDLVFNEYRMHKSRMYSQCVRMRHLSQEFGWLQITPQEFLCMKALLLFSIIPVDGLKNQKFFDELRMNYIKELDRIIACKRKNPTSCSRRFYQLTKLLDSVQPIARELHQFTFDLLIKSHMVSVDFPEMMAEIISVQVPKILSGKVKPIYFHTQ

[7] = system: MCF7; assay: Cytotoxicity against human MCF7 cells as growth inhibition at 50 uM; format: functional; conditions: for inhibition of growth at 50 µM: read-out: GI; procedure, shortened: as §2
[8] = target: T2, 3-oxo-5-alpha-steroid 4-dehydrogenase 2 (Homo sapiens, UniProt P31213); assay: Inhibition of human prostate type 2 5alpha-reductase assessed as transformation of testosterone to dihydrotestosterone; format: tissue-based, Prostate gland
T2 sequence (P31213 whole entry): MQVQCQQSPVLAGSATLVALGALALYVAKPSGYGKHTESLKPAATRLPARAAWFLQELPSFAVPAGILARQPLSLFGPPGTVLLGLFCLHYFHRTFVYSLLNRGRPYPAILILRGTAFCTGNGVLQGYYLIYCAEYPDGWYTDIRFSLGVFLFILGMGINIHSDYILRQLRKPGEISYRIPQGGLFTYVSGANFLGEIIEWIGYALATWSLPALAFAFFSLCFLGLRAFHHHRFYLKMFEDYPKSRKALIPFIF
Procedure, shortened: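 Enzyme source: normal prostate from a person, homogenized in buffer A (20 mM sodium phosphate pH 6.5, 0.32 M sucrose, 0.1 mM DTT), pelleted at 1500 × g, resuspended at 5 mg protein/mL. Inhibitors at 1 × 10⁻¹⁰ to 10⁻⁴ M. Radiolabelled T→DHT conversion quantified by TLC lane radioactivity against total plate radioactivity. IC50 taken from inhibition curves.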

[9] = target: T3, 3-oxo-5-alpha-steroid 4-dehydrogenase 1 (Rattus norvegicus, UniProt P24008); assay: Inhibition of rat liver type 1 5alpha-reductase assessed as transformation of testosterone to dihydrotestosterone
T3 sequence (P24008 whole entry): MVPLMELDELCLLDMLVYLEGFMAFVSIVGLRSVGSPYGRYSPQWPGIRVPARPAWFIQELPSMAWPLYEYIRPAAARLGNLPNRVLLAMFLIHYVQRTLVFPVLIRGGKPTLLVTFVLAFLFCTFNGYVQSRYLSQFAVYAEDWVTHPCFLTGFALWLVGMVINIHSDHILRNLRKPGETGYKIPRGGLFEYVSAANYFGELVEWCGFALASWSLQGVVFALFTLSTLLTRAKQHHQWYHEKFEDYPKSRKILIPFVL
Procedure, shortened: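 Enzyme source: liver microsomes from overnight-fasted adult rats (8-month, 500 g), prepared in buffer A (20 mM sodium phosphate pH 6.5, 0.32 M sucrose, 0.1 mM DTT) at 4 °C, resuspended at 20 mg protein/mL. Inhibitors at 1 × 10⁻¹⁰ to 10⁻⁴ M. Radiolabelled T→DHT conversion quantified from TLC-plate radioactivity. IC50 taken from inhibition curves.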

[10] = system: PC-3; assay: as §1; format: functional; procedure, shortened: as §2
[11] = system: SK-LU-1; assay: as §3; format: functional; procedure, shortened: as §2
[12] = system: Syrian golden hamster; assay: Increase of prostate weight in gonadectomized golden hamster at 1 mg/kg, sc qd for 6 days (reference value: 50.4 +/- 9.9 mg); format: functional, Mesocricetus auratus, Prostate gland
[13] = system: Syrian golden hamster; assay: Increase of diameter of pigmented spot of flank organs in gonadectomized golden hamster at 1 mg/kg, sc qd for 6 days (reference value: 2.03 +/- 0.63 millimeter); format: functional, Mesocricetus auratus
[14] = system: Syrian golden hamster; assay: Increase of seminal vesicles weight in gonadectomized golden hamster at 1 mg/kg, sc qd for 6 days (reference value: 96.11 +/- 12.5 mg); format: functional, Mesocricetus auratus
[15] = system: Syrian golden hamster; assay: Increase of seminal vesicles weight in gonadectomized golden hamster at 1 mg/kg, sc qd for 6 days co-administered with 1 mg/kg of testosterone (reference value: 96.11 +/- 12.5 mg); format: functional, Mesocricetus auratus
[16] = system: Syrian golden hamster; assay: Increase of prostate weight in gonadectomized golden hamster at 1 mg/kg, sc qd for 6 days co-administered with 1 mg/kg of testosterone (reference value: 50.4 +/- 9.9 mg); format: functional, Mesocricetus auratus, Prostate gland
[17] = system: Syrian golden hamster; assay: Increase of diameter of pigmented spot of flank organs in gonadectomized golden hamster at 1 mg/kg, sc qd for 6 days co-administered with 1 mg/kg of testosterone (reference value: 2.03 +/- 0.63 millimeter); format: functional, Mesocricetus auratus

SMILES	inhibition of growth at 50 µM [1]	Activity [2]	inhibition of growth at 50 µM [3]	Activity [4]	Activity [5]	IC50 [6]	inhibition of growth at 50 µM [7]	IC50 [8]	IC50 ([9]; read-out: IC50)	growth inhibition (GI) [10]	IC50 ([8]; read-out: IC50)	IC50 [9]	growth inhibition (GI) [11]	growth inhibition (GI) [7]	Activity [12]	Activity [13]	Activity [14]	Activity [15]	Activity [16]	Activity [17]
CCCCCC(=O)O[C@H]1CC[C@@]2(C)C(=CC[C@@H]3[C@@H]2CC[C@]2(C)C(C(=O)Cn4cncn4)=CC[C@@H]32)C1	16.9%	2.8 mm	6.4%	86.9 mg	200 mg	Not Active	14.4%	Not Active	100 µM	–	–	–	–	–	–	–	–	–	–	–
CC(=O)N1CCN(c2ccc(OCC3COC(Cn4ccnc4)(c4ccc(Cl)cc4Cl)O3)cc2)CC1 (stereo not given) [KETOCONAZOLE]	88.5%	–	73.4%	–	–	–	95.2%	–	–	–	–	–	–	–	–	–	–	–	–	–
CCC(=O)O[C@H]1CC[C@@]2(C)C(=CC[C@@H]3[C@@H]2CC[C@]2(C)C(C(=O)Cn4cncn4)=CC[C@@H]32)C1	–	2.79 mm	8.8%	89.55 mg	157.08 mg	Not Active	5.9%	Not Active	0.088 µM	inactive	–	–	–	–	–	–	–	–	–	–
CC(=O)O[C@H]1CC[C@@]2(C)C(=CC[C@@H]3[C@@H]2CC[C@]2(C)C(C(=O)Cn4cncn4)=CC[C@@H]32)C1	56.2%	2.9 mm	74.8%	87.65 mg	216.075 mg	Not Active	59.4%	–	–	–	100 µM	Not Active	–	–	–	–	–	–	–	–
CCCCC(=O)O[C@H]1CC[C@@]2(C)C(=CC[C@@H]3[C@@H]2CC[C@]2(C)C(C(=O)Cn4cncn4)=CC[C@@H]32)C1	38.2%	3.71 mm	20.2%	82.3 mg	180.03 mg	Not Active	38.5%	Not Active	0.32 µM	–	–	–	–	–	–	–	–	–	–	–
C[C@]12CC[C@H](OC(=O)C3CCC3)CC1=CC[C@@H]1[C@@H]2CC[C@]2(C)C(C(=O)Cn3cncn3)=CC[C@@H]12	–	2.14 mm	–	100 mg	130 mg	Not Active	–	Not Active	–	inactive	–	Not Active	inactive	inactive	–	–	–	–	–	–
C[C@]12CC[C@H](OC(=O)C3CCCCCC3)CC1=CC[C@@H]1[C@@H]2CC[C@]2(C)C(C(=O)Cn3cncn3)=CC[C@@H]12	–	4.45 mm	–	78.2 mg	203.98 mg	Not Active	–	–	–	inactive	–	Not Active	inactive	inactive	–	–	–	–	–	–
C[C@]12CC[C@H]3[C@@H](CCC4=CC(=O)CC[C@@]43C)[C@@H]1CC[C@@H]2O [TESTOSTERONE]	–	–	–	–	–	–	–	–	–	–	–	–	–	–	98 mg	5.65 mm	200.6 mg	–	–	–
CC(C)(C)NC(=O)[C@H]1CC[C@H]2[C@@H]3CC[C@H]4NC(=O)C=C[C@]4(C)[C@H]3CC[C@]12C [FINASTERIDE]	–	–	–	–	–	–	–	–	–	inactive	–	–	inactive	inactive	–	–	–	161.4 mg	69.6 mg	3.57 mm
C[C@]12CC[C@H](OC(=O)C3CC3)CC1=CC[C@@H]1[C@@H]2CC[C@]2(C)C(C(=O)Cn3cncn3)=CC[C@@H]12	–	2.88 mm	–	107.48 mg	180.3 mg	Not Active	–	–	–	inactive	118 µM	Not Active	inactive	inactive	–	–	–	–	–	–
C[C@]12CC[C@H](OC(=O)C3CCCC3)CC1=CC[C@@H]1[C@@H]2CC[C@]2(C)C(C(=O)Cn3cncn3)=CC[C@@H]12	–	2.8 mm	–	97 mg	120 mg	Not Active	–	Not Active	–	inactive	–	Not Active	inactive	inactive	–	–	–	–	–	–
C[C@]12CC[C@H](O)CC1=CC[C@@H]1[C@@H]2CC[C@]2(C)C(C(=O)Cn3cncn3)=CC[C@@H]12	61.3%	3.05 mm	88.9%	89 mg	163.33 mg	Not Active	62.1%	Not Active	–	–	–	Not Active	–	–	–	–	–	–	–	–
C[C@]12CC[C@H](OC(=O)C3CCCCC3)CC1=CC[C@@H]1[C@@H]2CC[C@]2(C)C(C(=O)Cn3cncn3)=CC[C@@H]12	–	3 mm	–	88 mg	150 mg	Not Active	–	Not Active	–	inactive	–	Not Active	inactive	inactive	–	–	–	–	–	–
CCCC(=O)O[C@H]1CC[C@@]2(C)C(=CC[C@@H]3[C@@H]2CC[C@]2(C)C(C(=O)Cn4cncn4)=CC[C@@H]32)C1	9.2%	2.71 mm	15.6%	81.3 mg	138.9 mg	Not Active	25.6%	Not Active	–	–	–	Not Active	–	–	–	–	–	–	–	–
